Test results from ChEMBL document CHEMBL1131831, “A rapid method to identify exo-protease inhibitors” (Bioorg Med Chem Lett, 1999).

How the values were obtained:
[1] = substrate: COCCOCCOCCOCCOC(=O)N[C@@H](C)C(=O)N[C@H](C)C(=O)N(C)c1ccc(C#C/C=C/c2ccc([N+](=O)[O-])c(O)c2)cc1; test: Proteolysis constant (Km), when mixed with elastase enzyme for the conversion of water-soluble compound to fluorescent oil-soluble compound
How it was run: (§1)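 Porcine pancreatic trypsin (type IX), porcine pancreatic kallikrein, bovine spleen cathepsin B and porcine pancreatic elastase, each enzyme added to 12 µM substrate solution over mineral oil, shaken at 37 °C. Buffers: trypsin 10 mM Tris-HCl pH 7.8; kallikrein 50 mM Tris pH 9.0; cathepsin B 100 mM potassium phosphate pH 6.0; elastase 10 mM Tris-HCl pH 7.5. Released fluorophore in the oil is diluted with n-heptane and quantified at 424 nm against oil absorbance at 272 nm.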

[2] = substrate: CC(C)C[C@H](NC(=O)[C@H](N)Cc1ccc(O)cc1)C(=O)N[C@@H](C(=O)N(C)c1ccc(C#C/C=C/c2ccc([N+](=O)[O-])c(O)c2)cc1)C(C)C; test: Proteolysis constant (Km), when mixed with human leukocyte elastase (HLE) enzyme for the conversion of water-soluble compound to fluorescent oil-soluble compound
How it was run: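 Human leukocyte elastase (1 unit = 1.2 µg; releases 1 µmol/min p-nitrophenol from N-t-BOC-L-alanine-p-nitrophenyl ester, pH 6.5, 37 °C) in 50 mM NaOAc, 100 mM NaCl, 8 mM NaN3 pH 6.0. Enzyme mixed with 12 µM substrate in buffer under a trace mineral-oil layer, shaken at 37 °C. Released fluorophore extracted into oil, diluted with n-heptane, quantified by absorbance at 424 nm against oil at 272 nm.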

[3] = substrate: CN(C(=O)[C@@H](CCCCC(=N)N)NC(=O)[C@H](Cc1ccccc1)NC(=O)[C@H]1CCCN1C(=O)OCc1ccccc1)c1ccc(C#C/C=C/c2ccc([N+](=O)[O-])c(O)c2)cc1; test: Proteolysis constant (Km), when mixed with kallikrein enzyme for the conversion of water-soluble compound to fluorescent oil-soluble compound; how it was run: as §1
[4] = substrate: CC[C@@H](C)[C@@H](NC(=O)OCc1ccccc1)C(=O)N1CCC[C@H]1C(=O)N[C@H](CCCCC(=N)N)C(=O)N(C)c1ccc(C#C/C=C/c2ccc([N+](=O)[O-])c(O)c2)cc1; test: Proteolysis constant (Km), when mixed with trypsin enzyme for the conversion of water-soluble compound to fluorescent oil-soluble compound; details: Sus scrofa; how it was run: as §1

B1: Chymotrypsin-like elastase family member 2A (Sus scrofa), P08419 (protein)
chain: MIRALLLSTLVAGALSCGLPANLPQLPRVVGGEDARPNSWPWQVSLQYDSSGQWRHTCGGTLVDQSWVLTAAHCISSSRTYRVVLGRHSLSTNEPGSLAVKVSKLVVHQDWNSNQLSNGNDIALLKLASPVSLTDKIQLGCLPAAGTILPNNYVCYVTGWGRLQTNGASPDILQQGQLLVVDYATCSKPGWWGSTVKTNMICAGGDGIISSCNGDSGGPLNCQGANGQWQVHGIVSFGSSLGCNYYHKPSVFTRVSNYIDWINSVIANN
[1]
  Km: 325 µM

B2: Neutrophil elastase (Homo sapiens), P08246 (protein)
chain: MTLGRRLACLFLACVLPALLLGGTALASEIVGGRRARPHAWPFMVSLQLRGGHFCGATLIAPNFVMSAAHCVANVNVRAVRVVLGAHNLSRREPTRQVFAVQRIFENGYDPVNLLNDIVILQLNGSATINANVQVAQLPAQGRRLGNGVQCLAMGWGLLGRNRGIASVLQELNVTVVTSLCRRSNVCTLVRGRQAGVCFGDSGSPLVCNGLIHGIASFVRGGCASGLYPDAFAPVAQFVNWIDSIIQRSEDNPCPHPRDPDPASRTH
[2]
  Km: 16.1 µM

B3: Kallikrein 1 (Sus scrofa), O97506 (protein)
chain: MEVIVLFRIISFRQAVYFMCLFAAVSCGCLPQLHKNTFFRGGDVSAMYTPSARHCQMMCTFHPRCLLFSFLPADSTSVTDKRFGCFLKDSVTGMLPRVLRENAISGHSLKQCGHQIRACHRDIYKGIDMRGVNFNVSKVKTVEECQERCTNSIHCLFFTYATQAFNNAEYRNNCLLKHSPGGTPTSIKVLANVESGFSLKPCADSEIGCHMDIFQHLAFSDVDVARVIAPDAFVCRTICTYHPNCLFFTFYTNAWKIESQRNVCFLKTSHSGTPSFPTPQENAISGYSLLTCKQTLPEPCHSKIYSEVDFEGEELNVTFVQGANLCQETCTKTIRCQFFTYSLHPEDCRGEKCKCSLRLSSDGSPTKITHGMRASSGYSLRLCRSGDHSACATKANTRIVGGTDSFLGEWPWQVSLQAKLRAQNHLCGGSIIGHQWVLTAAHCFDGLSLPDIWRIYGGILNISEITKETPFSQVKEIIIHQNYKILESGHDIALLKLETPLNYTDFQKPICLPSRDDTNVVYTNCWVTGWGFTEEKGEIQNILQKVNIPLVSNEECQKSYRDHKISKQMICAGYKEGGKDACKGESGGPLVCKYNGIWHLVGTTSWGEGCARREQPGVYTKVIEYMDWILEKTQDDDGQSWMK
[3]
  Km: 92.2 µM

B4: Trypsin (Sus scrofa), P00761 (protein)
chain: FPTDDDDKIVGGYTCAANSIPYQVSLNSGSHFCGGSLINSQWVVSAAHCYKSRIQVRLGEHNIDVLEGNEQFINAAKIITHPNFNGNTLDNDIMLIKLSSPATLNSRVATVSLPRSCAAAGTECLISGWGNTKSSGSSYPSLLQCLKAPVLSDSSCKSSYPGQITGNMICVGFLEGGKDSCQGDSGGPVVCNGQLQGIVSWGYGCAQKNKPGVYTKVCNYVNWIQQTIAAN
[4]
  Km: 97 µM
